Measured values as given in ChEMBL document CHEMBL1153381, “Discovery of 2-(5-nitrothiazol-2-ylthio)benzo[d]thiazoles as novel c-Jun N-terminal kinase inhibitors” (Bioorg Med Chem, 2009).

Legend:
[1] = Inhibition of cJNK phosphorylation by Lantha screen assay
[2] = Inhibition of cJNK phosphorylation by pepJIP1 displacement DELFIA assay
[3] = target: Furin (Homo sapiens, UniProt P09958); test: Inhibition of furin
[4] = Inhibition of lethal factor
[5] = target: RAC-alpha serine/threonine-protein kinase (Homo sapiens) (UniProt P31749); test: Inhibition of AKT at 100 uM
[6] = target: Mitogen-activated protein kinase 14 (Homo sapiens, UniProt Q16539); test: Inhibition of p38alpha
[7] = Inhibition of cJNK phosphorylation in TNF-alpha-stimulated HL60 cells by Lantha screen assay; assay type: cell-based; details: HL-60
[8] = Metabolic stability in rat plasma assessed as drug level remaining after 1 hr; assay type: ADME, cell-free; details: read-out: Stability
Procedure, shortened: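 Fresh rat plasma with 1 μM compound (2.5% final DMSO) at 37 °C, stopped at 0, 30 and 60 min with methanol plus internal standard, analysed by LC–MS. Percent parent remaining was taken against 0 min from peak-area ratios to internal standard. Run in duplicate with a plasma-labile positive control.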

[9] = tested on: Liver microsomes; test: Metabolic stability in rat liver microsomes assessed as half life; assay type: ADME, Microsome
Procedure, shortened: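 Rat liver microsomes (1 mg/mL protein) with 4 μM compound and 2 mM NADPH in 50 mM phosphate pH 7.2, after 5 min preincubation, incubated 1 h at 37.5 °C. Aliquots taken every 15 min were quenched with methanol plus internal standard and analysed by LC–MS. Run in duplicate with 2 control compounds of known half-life.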

Chain of Furin (P09958 whole entry): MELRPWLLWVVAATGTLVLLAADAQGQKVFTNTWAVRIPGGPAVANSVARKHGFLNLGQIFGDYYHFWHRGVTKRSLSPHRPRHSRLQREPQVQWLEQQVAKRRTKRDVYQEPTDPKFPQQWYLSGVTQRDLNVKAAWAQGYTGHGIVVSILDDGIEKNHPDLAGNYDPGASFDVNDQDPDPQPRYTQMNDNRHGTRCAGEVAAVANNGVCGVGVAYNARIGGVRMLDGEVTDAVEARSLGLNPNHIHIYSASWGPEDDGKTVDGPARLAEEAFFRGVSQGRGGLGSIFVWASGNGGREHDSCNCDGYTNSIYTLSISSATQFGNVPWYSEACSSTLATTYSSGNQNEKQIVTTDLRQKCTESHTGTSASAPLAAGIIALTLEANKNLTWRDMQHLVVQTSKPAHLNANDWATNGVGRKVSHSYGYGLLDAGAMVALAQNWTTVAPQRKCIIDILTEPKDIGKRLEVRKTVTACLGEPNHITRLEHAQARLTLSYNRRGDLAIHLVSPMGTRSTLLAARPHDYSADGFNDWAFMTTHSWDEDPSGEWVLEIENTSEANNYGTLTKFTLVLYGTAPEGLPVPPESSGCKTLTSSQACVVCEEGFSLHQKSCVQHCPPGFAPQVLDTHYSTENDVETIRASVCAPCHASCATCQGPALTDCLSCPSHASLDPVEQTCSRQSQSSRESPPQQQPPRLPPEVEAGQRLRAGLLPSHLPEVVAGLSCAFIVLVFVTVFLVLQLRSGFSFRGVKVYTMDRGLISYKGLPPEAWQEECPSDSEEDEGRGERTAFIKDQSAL
Chain of RAC-alpha serine/threonine-protein kinase (Homo sapiens) (P31749 whole entry): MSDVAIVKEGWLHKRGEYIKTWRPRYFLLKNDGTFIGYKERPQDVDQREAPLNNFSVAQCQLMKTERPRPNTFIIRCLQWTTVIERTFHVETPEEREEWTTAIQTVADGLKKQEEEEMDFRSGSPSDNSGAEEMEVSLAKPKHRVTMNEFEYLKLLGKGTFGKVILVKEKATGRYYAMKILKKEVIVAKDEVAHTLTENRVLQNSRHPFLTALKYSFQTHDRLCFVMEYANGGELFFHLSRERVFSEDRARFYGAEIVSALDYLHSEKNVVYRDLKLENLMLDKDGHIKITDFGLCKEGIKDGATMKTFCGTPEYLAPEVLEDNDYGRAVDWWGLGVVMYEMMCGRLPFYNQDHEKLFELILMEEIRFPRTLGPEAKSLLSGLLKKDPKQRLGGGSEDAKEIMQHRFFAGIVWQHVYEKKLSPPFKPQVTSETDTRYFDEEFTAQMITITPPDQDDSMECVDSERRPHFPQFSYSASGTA
Chain of Mitogen-activated protein kinase 14 (Q16539 whole entry): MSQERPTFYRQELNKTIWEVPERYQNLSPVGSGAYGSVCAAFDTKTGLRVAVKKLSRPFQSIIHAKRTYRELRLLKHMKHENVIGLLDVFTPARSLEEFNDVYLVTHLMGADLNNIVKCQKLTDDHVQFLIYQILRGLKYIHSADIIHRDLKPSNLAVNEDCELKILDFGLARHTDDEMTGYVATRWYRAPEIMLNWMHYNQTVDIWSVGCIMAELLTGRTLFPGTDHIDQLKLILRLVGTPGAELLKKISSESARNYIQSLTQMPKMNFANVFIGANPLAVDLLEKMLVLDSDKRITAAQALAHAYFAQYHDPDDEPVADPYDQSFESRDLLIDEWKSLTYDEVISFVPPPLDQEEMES

Row | Compound | IC50 [1] [µM] | IC50 [2] [µM] | also measured
1 | O=[N+]([O-])c1cnc(Sc2nc3cc(Cl)c(Cl)cc3[nH]2)s1 | 23 | 1.5 | –
2 | O=[N+]([O-])c1cnc(Sc2nc3cc(Cl)ccc3o2)s1 | 27 | 0.11 | –
3 | COc1ccc2[nH]c(Sc3ncc([N+](=O)[O-])s3)nc2c1 | 4.7 | 0.13 | –
4 | O=[N+]([O-])c1cnc(Sc2nc3cc(Cl)ccc3s2)s1 | > 50 | > 1 | –
5 | Cn1c(Sc2nc3ccc(Cl)cc3s2)nnc1-c1ccc(Cl)cc1Cl | > 50 | – | –
6 | O=[N+]([O-])c1ccc2nc(Sc3ncc([N+](=O)[O-])s3)[nH]c2c1 | 6.4 | 3.2 | –
7 | Nc1ncnc2nc(Sc3ncc([N+](=O)[O-])s3)[nH]c12 | 27 | > 1 | –
8 | Cn1c(Sc2nc3ccc(Cl)cc3s2)nnc1-c1cccs1 | > 50 | – | –
9 | CCOc1ccc2nc(Sc3ncc([N+](=O)[O-])s3)sc2c1 | > 50 | – | –
10 | Cn1c(Sc2ncc([N+](=O)[O-])s2)nc2ccccc21 | > 50 | 1.5 | –
11 | Cc1ccc2[nH]c(Sc3ncc([N+](=O)[O-])s3)nc2c1 | 3.8 | 0.02 | –
12 | O=[N+]([O-])c1cnc(Sc2nc3ccc(Cl)cc3s2)s1 | > 50 | 0.796 | –
13 | O=[N+]([O-])c1cnc(Sc2nc3ccccc3o2)s1 | 2.7 | 0.24 | –
14 | Cn1c(Sc2nc3ccc(Cl)cc3s2)nnc1-c1ccc2ncccc2c1 | > 50 | – | –
15 | COc1ccccc1-c1nnc(Sc2nc3ccc(Cl)cc3s2)n1-c1ccccc1 | > 50 | – | –
16 | Nc1ncnc2[nH]c(SCc3ccc(C(=O)O)cc3)nc12 | 70 | – | –
17 | O=[N+]([O-])c1cnc(Sc2nc3ncccc3s2)s1 | 4.2 | 0.4 | –
18 | COc1ccc2sc(Sc3ncc([N+](=O)[O-])s3)nc2c1 | 1.8 | 0.1 | IC50 [3]: > 50 µM; IC50 [4]: > 100 µM; inhibition [5]: 5%; IC50 [6]: > 100 µM
19 | O=[N+]([O-])c1cnc(Sc2nc3cc(C(F)(F)F)ccc3[nH]2)s1 | 20.2 | 0.14 | –
20 | Cc1nnc(Sc2nc3ccc(Cl)cc3s2)n1-c1ccc2c(c1)OCCO2 | > 50 | – | –
21 | O=C(O)c1ccc(CSc2nc3ccccc3[nH]2)cc1 | > 100 | – | –
22 | Cc1ccc2nc(Sc3ncc([N+](=O)[O-])s3)oc2c1 | > 50 | 0.29 | –
23 | O=[N+]([O-])c1cnc(Sc2nc3ccccc3s2)s1 | 1.8 | 0.16 | IC50 [7]: 15 µM; IC50 [3]: > 50 µM; IC50 [4]: > 100 µM; remaining at 1 h [8]: 80%; t1/2 [9]: 1.17 h; inhibition [5]: 2%; IC50 [6]: > 100 µM
24 | Nc1nc(Sc2ncc([N+](=O)[O-])s2)c2nc[nH]c2n1 | 55 | 1 | –
25 | O=[N+]([O-])c1ccc(Sc2nc3ccccc3o2)c([N+](=O)[O-])c1 | > 100 | – | –
26 | CO/N=C(\C(=O)Sc1nc2ccccc2s1)c1csc(N)n1 | > 50 | 1.7 | –
27 | O=[N+]([O-])c1cnc(Sc2nc3cc(S(=O)(=O)O)ccc3[nH]2)s1 | > 50 | – | –
28 | O=[N+]([O-])c1cnc(Sc2nc3ccccc3[nH]2)s1 | 8.1 | 0.67 | –
